Laboratory results: ChEMBL document CHEMBL3232898, “Heterocyclic aminoparthenolide derivatives modulate G(2)-M cell cycle progression during Xenopus oocyte maturation” (Bioorg Med Chem Lett, 2014)
The source made the active and inactive calls. The calls are words filed in the database; no cut-off is given here.

Legend:
Oocyte [1] = experiment: Modulation of G2-M cell cycle progression in Xenopus oocytes assessed as effect on phenotype upon progression to GVBD during oocyte maturation in presence of progesterone; format: functional, cell-based
Outline: (§1)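 Isolated Xenopus oocytes (20 per well) were incubated overnight with compound added from DMSO stock (100 µM starting concentration, 1% DMSO final). Next morning GVBD was scored by the appearance of a white spot on the animal pole. Oocytes without spots then received 2 µg/ml progesterone. Time to GVBD was expressed relative to the GVBD50 of DMSO controls, where 1.0 means no change, 2.0 means no maturation and 0.0 means spontaneous GVBD.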

Oocyte [2] = experiment: Modulation of G2-M cell cycle progression in Xenopus oocytes assessed as delay time to germinal vesicle breakdown at 100 uM measured after overnight incubation in presence of progesterone; format: functional, cell-based; outline: as §1
Oocyte [3] = experiment: Modulation of G2-M cell cycle progression in Xenopus oocytes assessed as acceleration of progesterone-stimulated oocyte progression to germinal vesicle breakdown at 5 to 50 uM measured after overnight incubation relative to DMSO-treated control; format: functional; outline: as §1
Oocyte [4] = experiment: Modulation of G2-M cell cycle progression in Xenopus oocytes assessed as inhibition of progesterone-stimulated maturation by measuring germinal vesicle breakdown at 100 uM measured after overnight incubation; format: functional, cell-based; outline: as §1
Oocyte [5] = experiment: Modulation of G2-M cell cycle progression in Xenopus oocytes assessed as acceleration of progesterone-stimulated maturation by measuring germinal vesicle breakdown after overnight incubation; format: functional, cell-based; settings: Xenopus laevis; outline: as §1
Xenopus [6] = experiment: Activation of progesterone-independent MAPK in Xenopus oocytes assessed as de-phosphorylation of MPF at 100 uM measured after GVBD completion; format: cell-based
Outline: (§2)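 Oocytes treated with compound or DMSO were lysed in NP40 buffer with sodium vanadate and protease inhibitors, clarified, run on 10% gels and blotted to nitrocellulose. Blots were blocked in 1% BSA/TBST and probed at 1:1000 with phospho-Cdc2 Tyr15 (inhibitory) and phospho-MAP kinase Thr202/Tyr204 (activating) antibodies, then HRP secondary with ECL detection.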

Xenopus [7] = experiment: Activation of progesterone-independent MAPK in Xenopus oocytes assessed as enzyme phosphorylation at 100 uM measured after GVBD completion; format: cell-based; outline: as §2
Xenopus [8] = experiment: Activation of CDK1/Cyclin B (MPF) in Xenopus oocytes assessed as retention of inhibitory phosphorylation of CDK1 at 100 uM measured prior to GVBD completion; format: cell-based; outline: as §2
Oocyte [9] = experiment: Modulation of G2-M cell cycle progression in Xenopus oocytes assessed as induction of spontaneous maturation by measuring germinal vesicle breakdown at 100 uM after overnight incubation in absence of progesterone; format: functional, cell-based; outline: as §1
Oocyte [10] = experiment: Modulation of G2-M cell cycle progression in Xenopus oocytes assessed as induction of oocyte progression to germinal vesicle breakdown by measuring appearance of white spot on animal pole after overnight incubation in absence of progesterone; format: functional, cell-based; outline: as §1
Xenopus [11] = experiment: Activation of progesterone-independent MAPK in Xenopus oocytes assessed as enzyme phosphorylation at 100 uM measured prior to GVBD completion; format: cell-based; outline: as §2

CSc1nc(NC[C@@H]2C(=O)O[C@H]3[C@H]2CC/C(C)=C/CC[C@@]2(C)O[C@H]32)n[nH]1
Activity (Oocyte [1]): inactive

C/C1=C\CC[C@@]2(C)O[C@@H]2[C@H]2OC(=O)[C@@H](CNCc3nc4ccccc4[nH]3)[C@@H]2CC1
Activity (Oocyte [1]): inactive

C/C1=C\CC[C@@]2(C)O[C@@H]2[C@H]2OC(=O)[C@@H](CNCCN3CCOCC3)[C@@H]2CC1
Activity (Oocyte [2]): Active

C/C1=C\CC[C@@]2(C)O[C@@H]2[C@H]2OC(=O)[C@@H](CNCCCn3ccnc3)[C@@H]2CC1
fold change (FC) (Oocyte [3]): 2 | inhibition (Oocyte [4]): Active | EC50 (Oocyte [5]): < 5 µM

C/C1=C\CC[C@@]2(C)O[C@@H]2[C@H]2OC(=O)[C@@H](Cn3cnc(C(F)(F)F)c3)[C@@H]2CC1
Activity (Oocyte [1]): inactive

C/C1=C\CC[C@@]2(C)O[C@@H]2[C@H]2OC(=O)[C@@H](Cn3ccnc3)[C@@H]2CC1
Activity (Oocyte [1]): inactive

C/C1=C\CC[C@@]2(C)O[C@@H]2[C@H]2OC(=O)[C@@H](CNc3nc4ccccc4[nH]3)[C@@H]2CC1
Activity (Xenopus [6]): Active | Activity (Xenopus [7]): Active | Activity (Xenopus [8]): inactive | Activity (Oocyte [9]): Active | Activity (Oocyte [10]): Dose-dependent effect | Activity (Xenopus [11]): Active

C=C1C(=O)O[C@@H]2C3O[C@]3(C)CC/C=C(\C)CC[C@@H]12 (stereo not given in full)
Activity (Oocyte [1]): inactive

C/C1=C\CC[C@@]2(C)O[C@@H]2[C@H]2OC(=O)[C@@H](Cn3cnc(CO)c3)[C@@H]2CC1
Activity (Oocyte [1]): inactive

C/C1=C\CC[C@@]2(C)O[C@@H]2[C@H]2OC(=O)[C@@H](CNCC3CCNCC3)[C@@H]2CC1
Activity (Oocyte [1]): inactive

C/C1=C\CC[C@@]2(C)O[C@@H]2[C@H]2OC(=O)[C@@H](Cn3cnc([N+](=O)[O-])c3)[C@@H]2CC1
Activity (Oocyte [1]): inactive

C/C1=C\CC[C@@]2(C)O[C@@H]2[C@H]2OC(=O)[C@@H](Cn3ccnc3C)[C@@H]2CC1
Activity (Oocyte [1]): inactive

C/C1=C\CC[C@@]2(C)O[C@@H]2[C@H]2OC(=O)[C@@H](CN(C)C)[C@@H]2CC1
Activity (Oocyte [1]): inactive
